Test [1] concerns LoVo. Description: Cytotoxic potentiation factor of temoxolomide in human LoVo cancer cell line at 0.4 uM concentration. In kind it is functional. The essentials: (§1)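 Exponentially growing cells were exposed to increasing concentrations of cytotoxic drug (temozolomide or topotecan), alone or with PARP-1 inhibitor fixed at 0.4 µM. Drugs were added from DMSO stocks, giving 1% DMSO final. Growth was read by SRB assay and normalised to the 1% DMSO control or to inhibitor alone. PF50 is the ratio of drug GI50 alone to drug GI50 with inhibitor.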

Test [2] concerns A549. Kind of test: Compound was evaluated for cytotoxic potentiation factor of topotecan in human A549 tumor cell line at 0.4 uM concentration. In kind it is functional. Put shortly: as §1
Test [3] has as its system LoVo. Kind of test: Compound was evaluated for cytotoxic potentiation factor of topotecan in human LoVo cancer cell line at 0.4 uM concentration. The class given is functional. The essentials:
as §1

Test [4] has as its system A549. Description: Cytotoxic potentiation factor of temoxolomide in human A549 tumor cell line at 0.4 uM concentration. In kind it is functional. The essentials:
as §1

For test [5], the target named is Poly [ADP-ribose] polymerase 1 (Homo sapiens, UniProt P09874).
Chain of Poly [ADP-ribose] polymerase 1 (P09874 whole entry): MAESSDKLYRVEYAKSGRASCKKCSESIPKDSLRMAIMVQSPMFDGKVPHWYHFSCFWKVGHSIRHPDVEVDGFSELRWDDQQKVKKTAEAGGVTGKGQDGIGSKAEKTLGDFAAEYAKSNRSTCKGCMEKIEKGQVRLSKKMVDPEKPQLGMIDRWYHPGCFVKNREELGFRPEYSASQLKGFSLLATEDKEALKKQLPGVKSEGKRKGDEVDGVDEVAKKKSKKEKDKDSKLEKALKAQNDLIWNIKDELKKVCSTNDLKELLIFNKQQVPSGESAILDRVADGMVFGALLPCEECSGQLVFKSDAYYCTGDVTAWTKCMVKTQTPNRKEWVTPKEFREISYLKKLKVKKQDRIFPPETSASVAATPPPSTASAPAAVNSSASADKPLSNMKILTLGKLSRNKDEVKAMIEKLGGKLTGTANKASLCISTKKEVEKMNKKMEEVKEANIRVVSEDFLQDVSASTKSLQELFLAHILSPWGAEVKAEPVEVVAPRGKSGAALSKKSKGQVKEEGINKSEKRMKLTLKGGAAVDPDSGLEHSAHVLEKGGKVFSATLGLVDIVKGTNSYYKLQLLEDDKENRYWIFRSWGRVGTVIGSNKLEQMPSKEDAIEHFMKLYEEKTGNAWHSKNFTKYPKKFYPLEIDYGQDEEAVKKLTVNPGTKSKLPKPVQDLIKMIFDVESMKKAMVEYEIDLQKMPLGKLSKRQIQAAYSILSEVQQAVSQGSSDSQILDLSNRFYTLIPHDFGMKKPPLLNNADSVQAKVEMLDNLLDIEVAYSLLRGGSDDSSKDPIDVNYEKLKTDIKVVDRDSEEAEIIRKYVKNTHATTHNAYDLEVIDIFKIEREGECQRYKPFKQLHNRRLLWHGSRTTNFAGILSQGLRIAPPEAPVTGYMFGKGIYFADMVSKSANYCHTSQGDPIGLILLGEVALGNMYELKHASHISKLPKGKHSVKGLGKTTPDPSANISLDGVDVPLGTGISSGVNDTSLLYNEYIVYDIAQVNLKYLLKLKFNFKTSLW

Take `NC(=O)c1cccc2[nH]c(-c3ccc(CN4CCCC4)cc3)nc12`: the PF50 amounted to 5.2 in the test on LoVo [1], 1.8 in the test with A549 [2], 1.5 in the test on LoVo [3] and 1.5 in the test with A549 [4]. In test [5], this molecule yielded a Ki of 5.9 nM.

In test [5], `CN1CCN(Cc2cccc(-c3nc4c(C(N)=O)cccc4[nH]3)c2)CC1` displayed an inhibition constant (Ki) of 9.8 nM. This counts as single-digit nanomolar.

On to `NC(=O)c1cccc2[nH]c(-c3ccc(CN4CCCCC4)cc3)nc12`, for which, in test [5], the Ki turned out to be 7.2 nM. The Ki values of the last two molecules are within 1.5-fold of each other.

On to `NC(=O)c1cccc2[nH]c(-c3ccc(CN4CCOCC4)cc3)nc12`, for which the inhibition constant Ki in test [5] was determined as 12 nM.

In test [5], `NC(=O)c1cccc2[nH]c(-c3cccc(CN4CCOCC4)c3)nc12` showed a Ki of 31 nM.

In test [5], `NC(=O)c1cccc2[nH]c(-c3ccc(CN(CCO)CCO)cc3)nc12` displayed an inhibition constant (Ki) of 4.5 nM. Against the preceding molecule, the Ki is about 6.9-fold lower.

As for `NC(=O)c1cccc2[nH]c(-c3cccc(CN4CCCC4)c3)nc12`, the PF50 in the test on LoVo [1] worked out at 1.7; in the test on LoVo [3] it was 1.1. The same molecule yielded an inhibitory constant (Ki) in test [5] of 10.2 nM.

`CN(C)Cc1ccc(-c2nc3c(C(N)=O)cccc3[nH]2)cc1`: the PF50 was determined as 4 in the test on LoVo [1], 1.9 with A549 [2], 1.7 in the test with LoVo [3] and 1.6 with A549 [4]. In addition, affinity in test [5] was put at a Ki of 4.5 nM.

Take `NC(=O)c1cccc2[nH]c(-c3cccc(CN(CCO)CCO)c3)nc12`: the PF50 with A549 [2] and with A549 [4] was 1.1 throughout. This molecule also yielded a Ki in test [5] of 272 nM.

Turning to `CN1CCN(Cc2ccc(-c3nc4c(C(N)=O)cccc4[nH]3)cc2)CC1`, in test [5], the Ki was 8.7 nM. In other words, the single-digit nanomolar range.

In the case of `CN(C)Cc1cccc(-c2nc3c(C(N)=O)cccc3[nH]2)c1`, the values for the PF50 in the test with LoVo [1] and with LoVo [3] were 1.7 and 1.4, respectively. The inhibition constant Ki in test [5] is 5.6 nM.

(Values after ChEMBL document CHEMBL1148248, “Potentiation of cytotoxic drug activity in human tumour cell lines, by amine-substituted 2-arylbenzimidazole-4-carboxamide PARP-1 inhibitors” (Bioorg Med Chem Lett, 2004).)
